From ChEMBL document CHEMBL3351594, “Cytotoxic dimeric epipolythiodiketopiperazines from the ascomycetous fungus Preussia typharum” (J Nat Prod, 2014)

Legend:
[1] = system: HL-60(TB); assay: Cytotoxicity against human HL-60(TB) cells by SRB method; type: functional
Outline: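 Tested in the NCI-60 in vitro screening panel. GI50 is the molar concentration giving 50% growth inhibition, and TGI is the molar concentration giving total growth inhibition.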

[2] = system: SR; assay: Cytotoxicity against human SR cells by SRB method; type: functional
Outline: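 NCI-60 in vitro screen panel of human tumor lines; GI50 (molar concentration giving 50% growth inhibition) and TGI (total growth inhibition) taken from dose–response data.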

[3] = system: HeLa; assay: Cytotoxicity against human HeLa cells assessed as reduction of colony formation incubated for 4 hrs followed by compound washout measured after 14 days relative to vehicle-treated control; type: functional, cell-based
Outline: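 HeLa cells (300) were plated in dishes and treated with vehicle (DMSO) or compound for 4 h. They were then washed with DPBS and given fresh medium. After 14 days, colonies were fixed, stained with 0.5% crystal violet in 10% methanol and counted. Analysis was one-way ANOVA with Dunnett's post hoc test against vehicle.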

[4] = system: NCI-H460; assay: Cytotoxicity against human NCI-H460 cells by SRB method; type: functional
Outline: (§1)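 NCI-60 in vitro drug screening panel. Values are the molar concentrations giving 50% growth inhibition (GI50) and total growth inhibition (TGI).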

[5] = system: MOLT-4; assay: Cytotoxicity against human MOLT4 cells by SRB method; type: functional; outline: as §1
[6] = Cytotoxicity against human EKVX cells by SRB method; type: functional; outline: as §1
[7] = system: CAKI-1; assay: Cytotoxicity against human Caki1 cells by SRB method; type: functional; outline: as §1
[8] = system: SK-MEL-28; assay: Cytotoxicity against human SK-MEL-28 cells by SRB method; type: functional; outline: as §1
[9] = Cytotoxicity against human Hs578T cells by SRB method; type: functional; conditions: Hs-578T; outline: as §1
[10] = read-out: LC50 (the source's name)

In the case of `CC(C)[C@@]12SS[C@]3(C(=O)N1C)[C@@H](O)[C@]1(C45c6ccccc6N[C@H]4N4C(=O)[C@@]6(CO)SS[C@@]4(C(=O)N6C)[C@H]5O)c4ccccc4N[C@@H]1N3C2=O` (some centres undefined), the GI50 [1] is reported as 26.3 nM, the TGI [1] is reported as 195 nM and the CC50 [1, 10] is reported as greater than 50000 nM. For the same compound, the GI50 [2] was 11.2 nM, the TGI [2] was 31.6 nM and the CC50 [2, 10] was greater than 50000 nM. The Activity [3] was “Dose-dependent effect”, the GI50 [4] was 20.9 nM and the TGI [4] was 75.9 nM. For the same compound, the CC50 [4, 10] was 246 nM, the GI50 [5] was 13.2 nM and the TGI [5] was 67.6 nM. It also gave a CC50 [5, 10] greater than 50000 nM, a GI50 [6] of 28.2 nM and a TGI [6] of 257 nM. The CC50 [6, 10] was 2040 nM, the GI50 [7] was 8.7 nM and the TGI [7] was 22.4 nM. For the same compound, the CC50 [7, 10] was 85.1 nM, the GI50 [8] was 12.6 nM and the TGI [8] was 38 nM. For the same compound, the CC50 [8, 10] was 135 nM, the GI50 [9] was 26.3 nM and the TGI [9] was 447 nM.
